Only some compounds are listed: those with a hit (about 2.4% of all), similar ones and a draw of the others.
ARNT TACC3 PPI: disruptors of human ARNT/TACC3 interaction; Q9Y6A5; AlphaScreen His-ARNT PAS-B/GST-TACC3 binding, luminescence; TACC3 fragment carries E629A point mutation; inhibition, % at 9.99 µM; actives 0.66% (n = 390,000); AID 623870;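 active = mean inhibition of replicates at least 50% and at least half of replicates each reaching 50%; inconclusive = half or more replicates reach 50% but mean below 50%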;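 also: 0% = complete ARNT plus TACC3 wells and 100% = ARNT alone without TACC3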
rRNA inh HTS: selective bacterial rRNA inhibition in E. coli. E. coli WT GFP vs humanized-ribosome RFP mutants, fluorescence, 24 h; hits give low values; DMSO median 0, no signal -100. GFP signal change (wild-type ribosome), % (no concentration beside the values). actives 1.6% (n = 350,000). AID 720706;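 active = significant combined selectivity score with lowered wild-type GFP, culture density cut under 30%, mutant RFP and density less affected; inactive = any of these conditions unmet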
Casp6 inh: blocks human caspase-6 cleavage activity | purified caspase-6, Z-VEID-R110 cleavage fluorescence | inhibition, % at 12.5 µM | actives 0.53% (n = 350,000);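 active = mean inhibition across replicates at least about 35%, with every replicate also reaching that limit, limit read from the data; inconclusive = only one of the two criteria met; inactive = neither criterion met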;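 also: 0% = median of neutral control wells and 100% = no fluorescence left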
Target sequence (P55212 24-179 limits assumed): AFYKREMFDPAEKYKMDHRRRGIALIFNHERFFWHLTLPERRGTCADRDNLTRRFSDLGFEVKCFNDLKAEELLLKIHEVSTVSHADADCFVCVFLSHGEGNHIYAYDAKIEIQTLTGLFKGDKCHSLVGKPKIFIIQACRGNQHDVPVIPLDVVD
Target sequence (P55212 194-293 limits assumed): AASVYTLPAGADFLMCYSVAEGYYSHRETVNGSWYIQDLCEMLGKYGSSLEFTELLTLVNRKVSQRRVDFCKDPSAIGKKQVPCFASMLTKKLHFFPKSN
PGC1a acetyl inh: PGC1a acetylation modulation, inhibitor mode; AID 651687; actives 0.17% (n = 350,000); U2OS PGC1a acetylation, AlphaScreen anti-acetyl-lysine; with virally co-expressed GCN5 acetyltransferase; inhibition, % at 15.6 µM;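 active = every replicate shows inhibition of at least 40%; inconclusive = mean inhibition at least 40% but some replicate below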;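 also: 0% = neutral control wells and 100% = positive control wells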
S100A4 MyoIIA: S100A4-myosin IIA interaction inhibition. S100A4/TAMRA-MyoIIA peptide fluorescence polarization. actives 0.14% (n = 360,000). inhibition, % at 10.7 µM. P26447;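 active = mean inhibition of at least 70% across replicates, with every replicate also reaching that level; inconclusive = mean inhibition reaches 70% but some replicates fall short; inactive = mean inhibition below 70%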
Target sequence (P26447 whole entry, looked up): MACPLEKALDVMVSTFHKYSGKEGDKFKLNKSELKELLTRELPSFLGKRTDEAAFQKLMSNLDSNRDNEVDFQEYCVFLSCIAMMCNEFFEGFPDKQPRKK
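Material: S100A4 monomer protein | Medium: HEPES pH 7.2 with CaCl2, KCl, NaCl, DTT, Triton | Reagent: Labelled myosin peptide probe, 5 nM | Doses: One dose per compound | Times: 5 min incubation before reading | Benchmarks: Neutral control DMSO, positive control TFP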
ERAP1 inh: blocks human ERAP1 aminopeptidase activity; inhibition, % at 10.7 µM; Q9NZ08; recombinant ERAP1, Leu-AMC fluorescence, 60 min; actives 0.15% (n = 340,000);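 active = mean replicate inhibition of at least 30%, or all replicates individually reaching that 30% level; inactive = mean below 30% and not every replicate reaching it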;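 also: 0% = neutral control wells and 100% = L-leucinethiol positive control wells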
AID977621: wild-type E. coli growth inhibition versus H69 humanized strain – H69 mutant RFP, wild-type GFP, cherry-pick, dose response. 1,900 tested, under 10 active. shares compounds with rRNA inh HTS. fluorescence, 24 h. AID 977621. activity change, negative = inhibition at 50 µM;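 active = Wild-type ribosome reporter drop at least double the humanized mutant ribosome reporter drop, growth loss under a set limit; inconclusive = no clear call, values can overlap the other calls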;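 also: wild-type GFP and H69 mutant RFP strains grown together 50/50 in each well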
AID977628: growth of wild-type and h24-humanized E. coli strains – h24 mutant RFP vs wild-type GFP, cherry-pick, dose response; shares compounds with rRNA inh HTS; E. coli WT GFP strain growth, fluorescence, 24 h; activity change, negative = inhibition at 50 µM; 1,900 tested, under 10 active; AID 977628;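 active = compound lowering the normal-ribosome reporter at least twice as much as the humanized-ribosome reporter, growth loss under a set limit; inconclusive = no clear call, values can overlap the other calls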;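 also: wild-type GFP and h24 humanized RFP strains co-cultured 1 to 1 per well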
Active calls of the source: *; ? = inconclusive; / = not tested or not shown; ! = not confirmed by another sample.

SMILES	ARNT TACC3 PPI	rRNA inh HTS	Casp6 inh	PGC1a acetyl inh	S100A4 MyoIIA	ERAP1 inh	AID977621	AID977628
CC1Cc2cc(-c3csc(NC(=O)Cc4ccccc4)n3)ccc2N1S(C)(=O)=O (stereo not drawn)	-5	-26*	-1	-26	7	1	-4.2	-17
COc1ccccc1-c1noc2ncnc(Nc3cccc(C)c3C)c12	-11	-16*	-1	-2	3	1	-16	-15
CCc1ccc(OCC(=O)NCc2ccco2)c(Br)c1	-24	-21*	3	1	-17	0	-3.9	/
CC(C)NC(=O)N(C)C[C@H]1Oc2ccc(NC(=O)CCCCCC(=O)Nc3ccccc3N)cc2CC(=O)N([C@@H](C)CO)C[C@@H]1C	4	4	0	9	2	4	/	/
C[C@@H]1CN([C@@H](C)CO)S(=O)(=O)c2ccc(Br)cc2O[C@H]1CN(C)C(=O)c1ccccc1	-5	-18*!	-1	-1	-14	0	5.3	-5
O=C(O)c1cccnc1SCc1ccccc1Cl	-1	-22*	7	/	-5	-8	-9.8	/
Cc1nn(CC(=O)c2ccc(Br)s2)c(C)c1[N+](=O)[O-]	1	-21*	2	-10	-2	1	5.2	-4.5
O=C(C[C@@H]1C[C@@H]2c3cc(NC(=O)C4CCOCC4)ccc3O[C@@H]2[C@@H](CO)O1)NCc1cccnc1	-8	2	0	2	0	2	/	/
Cc1ccc(C2NC(c3ccc(C)cc3)C(C)C(=O)C2C)cc1 (stereo not drawn)	-10	-27*	1	/	-15	0	-11	-5.2
O=C(CC1C(=O)N(c2ccc(Cl)cc2)C(=S)N1CCc1ccncc1)Nc1ccc(F)cc1 (stereo not drawn)	-2	-21*	2	5	1	-3	-6.7	/
Cc1ccc(C(=O)Oc2ccc(Cl)c3cccnc23)cc1[N+](=O)[O-]	17	/	/	-4	/	/	/	/
O=C(Cc1cccc2ccccc12)Nc1ccccc1C(=O)O	-8	-35*	2	-1	4	2	-12	/
CCCC(=O)Nc1ccc2c(c1)C(=O)N(C)[C@H]1CC[C@H](CC(=O)NCc3ccccc3)O[C@@H]1CO2	1	4	-4	-2	-6	0	/	/
C(=C/c1nccc2c1[nH]c1ccccc12)/c1ccc2c(c1)OCO2	-9	-37*	3	-18	-16	-3	12	-2.2
COc1ccc2c3c([nH]c2c1)[C@H](CO)N(Cc1ccccc1F)CC31CN(C)C1	/	2	/	8	/	/	/	/
C[C@H](CO)N1C[C@H](C)[C@H](CN(C)C(=O)Nc2ccccc2)OCCCC[C@H](C)Oc2ccc(NC(=O)Cc3ccccc3)cc2C1=O	-13	1	-1	-5	6	1	/	/
CN1CCCCN2[C@@H](CO)[C@H](c3ccc(C#CC4(O)CCCC4)cc3)[C@@H]2C1	-5	7	0	16	-10	0	/	/
[N-]=[N+]=NC[C@H](Cc1ccccc1)N1CC[C@@H](O)CCC1=O	-1	9	-1	/	-1	-1	/	/
O=C(COc1ccccc1Cl)Nc1nc(-c2ccncc2)cs1	-1	-20*	-2	/	-5	0	-3.8	-13
C[C@@H]1CCCCO[C@@H](CN(C)C(=O)Nc2cccc3ccccc23)[C@@H](C)CN([C@@H](C)CO)C(=O)c2cc(NC(=O)Nc3cccc4ccccc34)ccc2O1	-4	7	-1	2	-11	-2	/	/
Cc1cccc(Oc2ccc(NC(=O)c3ccccc3C(=O)O)cc2)c1	1	-23*	-4	5	-6	/	-17	?
CC(=O)NCCOc1nc(N2CCCCC2)nc(N2CCCCC2)n1	-1	-25*	2	-1	-5	2	-6.6	-10
CN=C(N)NCCC[C@H](N)C(=O)O	-4	/	-8	-33	3	-2	/	/
COc1cccc(NC(=O)N2CC(=O)N3[C@H](CO)[C@@H](c4ccc(C5=CCCC5)cc4)[C@H]3C2)c1	/	0	-1	-11	-11	0	/	/
CCOC(=O)N1CCN(CCC(=O)Nc2ccc(OC)cc2OC)CC1	2	5	1	5	0	-1	/	/
SMILES	ARNT TACC3 PPI	rRNA inh HTS	Casp6 inh	PGC1a acetyl inh	S100A4 MyoIIA	ERAP1 inh	AID977621	AID977628
COC(=O)c1cn(C[C@H](Cc2ccccc2)NC(=O)c2ccccc2)nn1	/	/	2	-1	2	-5	/	/
O=C(O)c1cc(-c2cccs2)nn1-c1cccc(Cl)c1	0	-33*	3	6	3	-4	-8.6	?
c1ccc2c(c1)CSc1ccccc1N2	/	-24*	1	-6	-2	0	6.1	-12
CCOc1ccc(NC(=O)CCc2c(C)nn(-c3ccc(N4CCCCC4)nn3)c2C)cc1	7	0	5	-15	6	0	/	/
COc1ccc(NC(=O)N(C)C[C@H]2OCCCC[C@@H](C)Oc3ccc(NS(=O)(=O)c4ccc(Cl)cc4)cc3C(=O)N([C@H](C)CO)C[C@H]2C)cc1	-4	3	1	-8	2	-4	/	/
Cn1c(=O)c2c(nc(N3CCOCC3)n2C/C=C/c2ccccc2)n(C)c1=O	/	-18*	-5	15	-1	-2	-9.2	-11
COc1ccc(S(=O)(=O)Nc2cccc3c2O[C@H](CN(C)Cc2ccc4c(c2)OCO4)[C@@H](C)CN([C@H](C)CO)C3=O)cc1	/	-5	1	-3	-6	-2	/	/
CC(=O)N1CCOc2ccc(S(=O)(=O)N(C)c3ccc(C)cc3)cc21	3	-21*	0	-20	-3	0	-13	/
COc1ccccc1CN1C(=O)c2ccccc2[C@](Cc2ccccc2I)(C(=O)NCc2ccccc2)[C@@H]1c1ccc(CO)cc1	/	/	/	7	/	/	/	/
COC(=O)c1sccc1NC(=O)Cn1nnc(-c2ccccc2C)n1	14	-30*	1	-1	-3	4	-12	/
O=Nc1c(O)[nH]c2ccc(F)cc12	/	10	11	/	6	2	/	/
COc1ccc(-c2noc(=O)n2Cc2ccccc2Cl)cc1	1	-15*	-2	4	-12	1	/	0.49
Nc1ccc2nc(-c3ccc(Cl)cc3)[nH]c2c1	-41	-17*	-1	-15	-13	5	/	-8.8
O=C(C[C@H]1CC[C@H](NC(=O)Nc2ccccc2F)[C@H](CO)O1)NCc1ccc(-c2ccccc2)cc1	/	-20*	1	/	6	2	-6.5	?
COc1ccc(CC(=O)NCc2csc(-c3cccs3)n2)cc1OC	-26	-20*	-5	/	-6	-5	-4.9	/

Screens as filed in PubChem BioAssay.
